The source of these data is ChEMBL document CHEMBL3585272, “Syntheses and Antibacterial Activity of N-Acylated Ciprofloxacin Derivatives Based on the Trimethyl Lock” (ACS Med Chem Lett, 2015).

By MIC is commonly meant the smallest concentration in the dilution series that meets the test's criterion for growth inhibition. Read a high MIC as a less susceptible organism.

Test [1] deals with Micrococcus luteus. Description: Antibacterial activity against Micrococcus luteus ATCC 10240 by broth microdilution method. The test is classed as functional. The procedure, abridged:
(§1)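 Broth microdilution in Mueller-Hinton broth No.2 (MHII) following CLSI guidelines. The MIC (μM) was read by visual end point. Each compound was tested in triplicate.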
In general terms: In broth dilution the organism is exposed to a series of concentrations in liquid medium.

Test [2] deals with Micrococcus luteus. Nature of the test: Antibacterial activity against Micrococcus luteus ATCC 10240 at 5 ug/ml incubated for 24 hrs at 37 degC by agar diffusion assay. The class given is functional. The note with it: ATCC 10240, 24 h, read-out: DIZ. Put shortly:
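Agar well diffusion: the drug was dissolved in water and added to 9 mm wells cut in Standard I Nutrient Agar or Mueller Hinton II agar seeded with the strain. Inhibition zone diameters were read after 24 h at 37 °C. Zones were scored as very unclear where the zone boundary was indistinct.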
(In agar diffusion tests the substance spreads into inoculated agar from a disc or well.)

In test [3] the test system is Pseudomonas aeruginosa. Nature of the test: microbe, parasite or virus in culture. As to conditions: K799/61, 24 h, read-out: DIZ.
For test [4], the system named is Escherichia coli. Description: Antibacterial activity against Escherichia coli DC2 by broth microdilution method. The test is classed as functional. The procedure, abridged: as §1
Test [5] has as its system Escherichia coli. Nature of the test: Antibacterial activity against Escherichia coli DC0 at 5 ug/ml incubated for 24 hrs at 37 degC by agar diffusion assay. As to conditions: DC0, 24 h, read-out: DIZ.
Test [6] relates to Acinetobacter baumannii. Nature of the test: microbe, parasite or virus in culture. The note with it: ATCC 17961, 24 h, read-out: DIZ.
Test [7] has as its system Staphylococcus aureus. Description: Antibacterial activity against Staphylococcus aureus SG511 at 5 ug/ml incubated for 24 hrs at 37 degC by agar diffusion assay. The note with it: SG511, 24 h, read-out: DIZ.
For test [8], the system named is Pseudomonas aeruginosa. Nature of the test: Antibacterial activity against Pseudomonas aeruginosa K799/61 by broth microdilution method. The test is classed as functional. The procedure, abridged:
as §1

Test [9] deals with Escherichia coli. Description: Antibacterial activity against Escherichia coli DC0 by broth microdilution method. The test is classed as functional. The procedure, abridged:
as §1

Test [10] deals with Acinetobacter baumannii. Nature of the test: microbe, parasite or virus in culture. The note with it: ATCC 17961, 24 h, read-out: DIZ. The source holds these as a separate data set.
Test [11] relates to Bacillus subtilis. Nature of the test: microbe, parasite or virus in culture. The note with it: ATCC 6633, 24 h, read-out: DIZ.
For test [12], the system named is Mycolicibacterium vaccae. Description: Antibacterial activity against Mycobacterium vaccae IMET10670 by broth microdilution method. The test is classed as functional. The procedure, abridged:
as §1

Test [13] concerns Bacillus subtilis. Description: microbe, parasite or virus in culture. The note with it: ATCC 6633, 24 h, read-out: DIZ. The source holds these as a separate data set.
Test [14] deals with Pseudomonas aeruginosa. Nature of the test: microbe, parasite or virus in culture. The note with it: K799/61, 24 h, read-out: DIZ. The source holds these as a separate data set.
For test [15], the system named is Staphylococcus aureus. Nature of the test: Antibacterial activity against Staphylococcus aureus SG511 by broth microdilution method. The test is classed as functional. Put shortly:
as §1

The subject of test [16] is Acinetobacter baumannii. Description: Antibacterial activity against Acinetobacter baumannii ATCC 17961 by broth microdilution method. The class given is functional. Put shortly:
as §1

The subject of test [17] is Mycolicibacterium vaccae. Nature of the test: Antibacterial activity against Mycobacterium vaccae IMET10670 at 5 ug/ml incubated for 44 hrs at 37 degC by agar diffusion assay. The test is classed as functional. As to conditions: IMET10670, 44 h, read-out: DIZ. The procedure, abridged:
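Agar well diffusion with the sample in H2O at 5 μg/mL. 50 μL was added to 9 mm wells in nutrient or Mueller Hinton II agar. Plates were incubated at 37 °C for 24 h, or 44 h for M. vaccae, and inhibition zones were read.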

The subject of test [18] is Pseudomonas aeruginosa. Nature of the test: Antibacterial activity against wild type Pseudomonas aeruginosa K799 by broth microdilution method. The test is classed as functional. The procedure, abridged:
as §1

The test system of test [19] is Bacillus subtilis. Nature of the test: Antibacterial activity against Bacillus subtilis ATCC 6633 by broth microdilution method. The class given is functional. Put shortly:
as §1

For test [20], the system named is Pseudomonas aeruginosa. Nature of the test: microbe, parasite or virus in culture. As to conditions: K799, 24 h, read-out: DIZ.

Values after ≈ are worked out from the molar mass of the structure shown.

Take `O=C(O)c1cn(C2CC2)c2cc(N3CCNCC3)c(F)cc2c1=O` [CIPROFLOXACIN]: the MIC against Micrococcus luteus [1] amounted to 8 µM (≈ 2.65 µg/mL); against Escherichia coli [4] it was 0.24 µM (≈ 0.0795 µg/mL); against Pseudomonas aeruginosa [8] it was 0.24 µM (≈ 0.0795 µg/mL); in the test on Escherichia coli [9], 0.47 µM (≈ 0.156 µg/mL); against Mycolicibacterium vaccae [12] it was 0.47 µM (≈ 0.156 µg/mL); against Staphylococcus aureus [15], 0.47 µM (≈ 0.156 µg/mL). Also, the MIC in the test with Acinetobacter baumannii [16] turned out to be 0.24 µM (≈ 0.0795 µg/mL); against Pseudomonas aeruginosa [18], 0.47 µM (≈ 0.156 µg/mL); with Bacillus subtilis [19], 0.03 µM (≈ 0.00994 µg/mL). In addition, the zone of inhibition at 5 µg/mL in the test with Micrococcus luteus [2] worked out at 0 mm; in the test on Escherichia coli [5] it was 18 mm; with Acinetobacter baumannii [6], 21 mm; in the test on Staphylococcus aureus [7], 21 mm; in the test with Acinetobacter baumannii [10] it was 18 mm; in the test on Mycolicibacterium vaccae [17], 23 mm. The zone of inhibition at 1.66 µg/mL with Pseudomonas aeruginosa [3] was 24 mm; in the test with Bacillus subtilis [11] it was 24 mm; with Bacillus subtilis [13], 20 mm; in the test on Pseudomonas aeruginosa [14], 19 mm; in the test on Pseudomonas aeruginosa [20] it was 15 mm.
